Source: article PMC4971285 (International Journal for Parasitology: Drugs and Drug …, 2016)
Like-named read-outs stand apart in the source and are kept apart here.

Assays:
[1] = Cytotoxicity on Vero cells; assay type: cell-based; details: African green monkey
In short: (§1)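 Vero cells kept in RPMI 1640 with 10% FBS at 37 °C, 5% CO2, seeded 1.5 × 10^4/well and cultured 24 h. Treated 72 h at 100 to 3.7 μM, with or without 30 μM heme in medium. Resazurin (0.005%) added for 4 h at 37 °C, fluorescence read at 530/600 nm. CC50 fitted from dose-response versus untreated control. Triplicates.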

Vero cells = assay: Cytotoxicity on Vero cells; assay type: cell-based
In short: as §1

[2] = Cytotoxicity on primary cardiomyocytes; assay type: cell-based, mice; details: mouse, primary embryonic cardiomyocytes
In short: (§2)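 Heart muscle cells were enzymatically isolated from mouse embryo myocardia and grown in DMEM with 2.5 mM CaCl2, 2% chick embryo extract, 7% FBS and 1 mM L-glutamine. Seeded 7 × 10^4/well, cultured 24 h, then treated 72 h at 100 to 3.7 μM, with or without 30 μM heme. Resazurin 0.005% for 4 h, fluorescence at 530/600 nm. CC50 fitted against untreated control. Triplicates.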

Cardiomyocytes = assay: Cytotoxicity on primary cardiomyocytes; assay type: cell-based, mice; details: read-out: CC50 Vero/CM, cardiomyocytes, 72 h, resazurin
In short: as §2

[3] = Epimastigote growth inhibition; assay type: cell-based; details: Trypanosoma cruzi
In short: (§3)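 Log-phase Y-strain epimastigotes (5 × 10^5/mL) treated 72 h at 28 °C in BHI with folic acid, 150 μM hemin and 10% FBS, at 50, 25 and 12.5 μM. Final DMSO ≤1%. Counted in a Neubauer chamber, with motility and morphology as viability criteria. IC50 derived by probit. Selectivity index taken as cardiomyocyte CC50 divided by epimastigote IC50.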

[4] = test system: T. cruzi Y epimastigote forms; assay: Epimastigote growth inhibition; assay type: cell-based; details: Trypanosoma cruzi, 72 h, read-out: IC50 (Concentration that inhibits the growth of 50% of T. cruzi Y epimastigote forms within 72 h), 72 h, in the presence of 150 μM of heme, Probit
In short: as §3

[5] = test system: T. cruzi Y trypomastigotes; assay: Trypomastigote viability; assay type: cell-based, Trypanosoma cruzi; details: 30 μM compound, 24 h, with vs without 30 μM hemin
In short: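 Culture-derived Y-strain trypomastigotes were collected from infected Vero supernatants at 4 dpi. Parasites (2 × 10^6/100 μl) incubated 24 h at 37 °C in RPMI 1640 with 30 μM test compound, with or without 30 μM hemin. […] Viability read by resazurin (0.005%) fluorescence at 530/600 nm. Percentage death calculated against the matching untreated or hemin-only control.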

T. cruzi Y amastigotes = assay: Intracellular amastigotes in infected cardiomyocytes; assay type: cell-based; details: Trypanosoma cruzi, Cardiomyocyte, 72 h, read-out: Percentage of amastigote growth inhibition, 72 h of treatment with 10 μM of compounds

SMILES	CC50 at 72 h [1] [µM]	CC50 (Vero cells; read-out: CC50 Vero/CM, medium without heme, 72 h, resazurin) [µM]	CC50 (Vero cells; read-out: CC50 Vero/CM, with 30 μM of heme, 72 h, resazurin) [µM]	CC50 at 72 h [2] [µM]	CC50 (Cardiomyocytes; medium without heme) [µM]	CC50 (Cardiomyocytes; with 30 μM of heme) [µM]	selectivity ratio at 72 h [3]	IC50 [4] [µM]	increase in activity (death of trypomastigote forms) by combination with hemin [5]	inhibition of growth at 10 µM (T. cruzi Y amastigotes) [%]
O=C(Cn1ccnc1[N+](=O)[O-])NCc1ccccc1 [Bz, benznidazole, reference compound]	> 100	> 100	> 100	> 100	> 100	> 100	> 17.9	5.6 ± 0.05	about 1.3 fold	99.8 ± 0.4
N#Cc1cnc2ccc(Cl)cc2c1Nc1ccccc1 [Compound 1a, 6-chloro-4-(phenylamino)quinoline-3-carbonitrile]	> 100			> 100			> 5.68	17.6 ± 6.1	~1.6 fold	45.5 ± 9
N#Cc1cnc2ccc(Cl)cc2c1Nc1cccc(F)c1 [Compound 1b, 6-chloro-4-(3’-fluorophenylamino)quinoline-3-carbonitrile]	69 ± 22			67 ± 11.6			4	16.6 ± 0.2		53.2 ± 10
N#Cc1cnc2ccc(Cl)cc2c1Nc1ccc(F)cc1 [Compound 1c, 6-chloro-4-(4’-fluorophenylamino)quinoline-3-carbonitrile]	> 100			> 100			> 11.4	8.8 ± 1.3		52.5 ± 6
N#Cc1cnc2ccc(Cl)cc2c1Nc1ccccc1Cl [Compound 1d, 6-chloro-4-(2’-chlorophenylamino)quinoline-3-carbonitrile]	64 ± 12.5			47.7 ± 13			1.19	40 ± 13.7		57.6 ± 8
N#Cc1cnc2ccc(Cl)cc2c1Nc1cccc(Cl)c1 [Compound 1e, 6-chloro-4-(3’-chlorophenylamino)quinoline-3-carbonitrile]	89 ± 18			65.2 ± 18.5			4.2	15.4 ± 0.7		55.4 ± 7
N#Cc1cnc2ccc(Cl)cc2c1Nc1cccc(Br)c1 [Compound 1f, 4-(3’-bromophenylamino)-6-chloroquinoline-3-carbonitrile]	71 ± 26			> 100			> 4.7	21.2 ± 14.2		60.4 ± 9
